# High-throughput results as filed in PubChem BioAssay.
# Compounds with a hit are over-represented: about 2.3% of the library has one in this group of screens.
# STEP block: blocks human striatal-enriched tyrosine phosphatase | 360,000 tested, 0.25% active | P54829 | recombinant STEP, OMFP fluorogenic substrate, fluorescence | inhibition, % at 20 µM;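 active = inhibition at 20 µM, scaled per plate between control wells, above about 37%, limit read from the data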;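 also: 0% = DMSO with enzyme and substrate and 100% = substrate only without enzyme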
#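 Material: STEP (striatal-enriched tyrosine phosphatase) enzyme, cell-free; Compound dosing: 20 µM single dose in 1% DMSO; Technique: fluorescence read at 480 nm ex / 540 nm em; Times: reaction 20 min, ambient temperature; Medium: 50 mM Bis-Tris pH 6.0 with 2.5 mM DTT and 0.005% Tween 20; Also added: OMFP at 25 µM.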
# DNMT1 inh: blocks human DNA methyltransferase DNMT1; P26358; AID 588458; inhibition (reported as % activation of signal), % at 10 µM; 360,000 tested, 0.83% active; DNMT1 molecular beacon, Hinp1I cleavage, fluorescence; in the data active = inhibition above about 50%
# Target sequence (P26358 504-1616 limits assumed): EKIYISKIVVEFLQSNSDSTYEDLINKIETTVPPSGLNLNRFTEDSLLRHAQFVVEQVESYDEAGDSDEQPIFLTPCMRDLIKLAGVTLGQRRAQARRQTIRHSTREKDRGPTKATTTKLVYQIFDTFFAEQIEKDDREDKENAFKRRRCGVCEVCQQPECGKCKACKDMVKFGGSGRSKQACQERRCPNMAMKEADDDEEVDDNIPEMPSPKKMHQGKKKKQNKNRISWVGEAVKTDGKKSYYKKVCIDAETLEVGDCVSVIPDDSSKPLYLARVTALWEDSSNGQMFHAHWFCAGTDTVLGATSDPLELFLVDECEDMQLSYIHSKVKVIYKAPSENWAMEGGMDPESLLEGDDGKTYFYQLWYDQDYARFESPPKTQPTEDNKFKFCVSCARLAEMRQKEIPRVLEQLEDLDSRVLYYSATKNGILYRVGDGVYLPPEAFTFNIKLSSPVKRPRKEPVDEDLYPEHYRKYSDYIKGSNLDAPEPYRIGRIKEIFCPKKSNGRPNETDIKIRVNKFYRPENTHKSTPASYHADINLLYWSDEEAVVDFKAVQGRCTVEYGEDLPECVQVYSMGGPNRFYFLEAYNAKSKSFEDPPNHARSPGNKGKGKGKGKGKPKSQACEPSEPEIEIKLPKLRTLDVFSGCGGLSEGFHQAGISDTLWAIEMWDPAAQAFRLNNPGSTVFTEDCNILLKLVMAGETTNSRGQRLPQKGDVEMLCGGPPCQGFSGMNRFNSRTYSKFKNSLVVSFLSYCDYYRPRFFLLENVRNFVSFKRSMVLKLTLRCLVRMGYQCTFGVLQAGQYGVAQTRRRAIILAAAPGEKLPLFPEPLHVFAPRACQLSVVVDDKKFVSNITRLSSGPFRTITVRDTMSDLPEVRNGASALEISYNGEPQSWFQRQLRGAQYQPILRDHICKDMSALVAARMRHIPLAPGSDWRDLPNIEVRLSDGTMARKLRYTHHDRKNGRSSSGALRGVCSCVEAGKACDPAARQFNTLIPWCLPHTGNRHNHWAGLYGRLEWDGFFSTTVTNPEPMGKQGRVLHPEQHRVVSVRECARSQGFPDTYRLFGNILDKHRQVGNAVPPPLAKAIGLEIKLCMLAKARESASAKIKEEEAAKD
# SUMO1 PPI mod: SUMO1-SIM interaction modulation. P63165. SUMO1 binding to a labelled peptide, TR-FRET, 1 h. inhibition, % at 20 µM. 360,000 tested, 0.33% active; in the data active = inhibition above about 37%
# Rpn11 inh: inhibitors of human proteasome Rpn11 | O00487 | AID 588493 | 360,000 tested, 0.59% active | inhibition, % at 20 µM | human 26S proteasome, Ub4-pepOG fluorescence polarization; 20S core pre-blocked with epoxomicin;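 active = inhibition at 20 µM, scaled to each plate's controls, above about 33%, limit read from the data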
# LMPTP block: blocks human LMPTP phosphatase. recombinant LMPTP-A, OMFP fluorogenic substrate, fluorescence intensity. inhibition, % at 20 µM. 360,000 tested, 0.22% active. AID 651560;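 active = compounds that cut the enzyme signal by at least half of the control window in the single-dose screen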;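 also: plate controls were DMSO wells with enzyme plus substrate for no effect and substrate without enzyme for full effect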
#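 test system = LMPTP-A | amount = 0.625 nM LMPTP-A final | reagent = fluorogenic phosphatase substrate OMFP at 400 µM final | incubation = 50 min at room temperature | benchmarks = no-enzyme low control, uninhibited high control | medium = Bis-Tris pH 6.0, DTT, detergent | signal = fluorescence intensity of OMFP turnover product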
# Scp1 inh: blocks human Scp-1 phosphatase activity; Q9GZU7; Recombinant Scp1, phosphopeptide, malachite green phosphate absorbance; inhibition, % at 20 µM; 340,000 tested, 0.88% active; AID 493091;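 active = inhibition above about 50% at 20 µM, limit read from the data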;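 also: plate controls were DMSO wells with enzyme for no effect and wells lacking enzyme for full effect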
#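 Test system: SCP-1 phosphatase catalytic domain, residues 76-261; measured by: colorimetric phosphate reagent with accelerator and stabiliser, absorbance at 630 nm; timing: enzyme reaction 45 min at room temperature, colour 5 min, stabilisation 30 min; also added: Phosphorylated 17-residue peptide substrate; compound dosing: one concentration, 20 µM, with 1.0% DMSO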
# Scp-1 conf: confirmation of human Scp-1 phosphatase inhibitors; recombinant SCP-1 catalytic domain, phosphate release, malachite green absorbance; 2,500 tested, 61% active; shares compounds with Scp1 inh; AID 540281; inhibition, % at 20 µM;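 also: plate controls were DMSO with enzyme for no effect and buffer wells lacking enzyme for full effect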
# MG interference: colorimetric interference in Scp-1 counter-screen; 2,500 tested, under 10 active; shares compounds with Scp1 inh; AID 540313; Colorimetric interference counterscreen, malachite green absorbance 630 nm; apparent inhibition (interference), % at 20 µM;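 also: compounds added after enzyme reaction finished so only phosphate colour detection is probed; plate controls were DMSO wells with completed Scp-1 reaction for no effect and substrate wells lacking enzyme for full effect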
# Scp-1 Tm shift: validation of human Scp-1 inhibitors by thermal shift binding; shares compounds with Scp1 inh; 1,500 tested, 25% active; Recombinant SCP1, Sypro Orange thermal shift Tm; thermal shift relative to vanadate control, % at 40 µM;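 active = substances whose mean melting-temperature shift, as a percentage of the reference inhibitor's shift, reaches about 5.3%, limit read from the data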;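 also: 0% = Tm of DMSO wells and 100% = Tm with sodium orthovanadate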
# Beacon interf DR: counter-screen for DNMT1 inhibitors: spectral interference, dose response. shares compounds with DNMT1 inh. molecular beacon fluorescence. IC50, µM. 200 tested, under 10 active. AID 602382; call rule not given here
# DNMT1 confirm: DNMT1 inhibition confirmation, single concentration; shares compounds with DNMT1 inh; DNMT1 molecular beacon HinP1I cleavage, fluorescence; AID 602385; inhibition, % at 10 µM; 2,300 tested, 8% active;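 active = average inhibition of at least 30% in the single-concentration confirmation test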
# Beacon interf: shows spectral interference in the DNMT1 beacon assay; DNMT1 molecular beacon spectral interference counterscreen, fluorescence 485/520; activation (fluorescence interference), % at 10 µM; AID 602387; 2,300 tested, 1% active; shares compounds with DNMT1 inh;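 active = activation of at least 30% at 10 µM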;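 also: DNMT1 catalytic domain with a HinP1I cleavage step and a FAM/dabcyl DNA beacon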
# Numbers without * were called inactive; x = no result shown.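 The calls were made as follows, unless noted: active = inhibition of at least 30% at 20 µM; inactive = the rest.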
SMILES,STEP block,DNMT1 inh,SUMO1 PPI mod,Rpn11 inh,LMPTP block,Scp1 inh,Scp-1 conf,MG interference,Scp-1 Tm shift,DNMT1 confirm,Beacon interf,others
O=c1oc2ccccc2cc1-c1ccccc1,-1.5,2.2,-16.1,-0.4,-1.1,-4.7,x,x,x,x,x,
COc1cc([C@@H]2OC[C@@H]3[C@H]2CO[C@@H]3c2ccc3c(c2)OCO3)ccc1O,1.1,6.9,3.4,-6.3,-1.0,-5.8,x,x,x,x,x,
CCc1ccc(/C(C)=N/NC(=O)CNC(=O)/C=C/c2ccco2)cc1,23.8,92.2*,108.4*,x,9.3,93.7*,64.8*,-11.7,-14.1,69.0*,-6.2,Beacon interf DR=>99
COc1ccc(C(CNC(=O)c2cccc(S(=O)(=O)NCc3ccccc3)c2)N2CCOCC2)cc1 (stereo unspecified),-2.7,-0.9,2.1,7.8,0.5,-1.1,x,x,x,x,x,
CCOC(=O)C(C)N1C(=O)S/C(=C\c2ccc(-c3ccccc3C(=O)O)o2)C1=O (stereo unspecified),26.3,100.4*,46.5*,23.5,5.9,51.9*,53.5*,-12.0,10.6*,45.1*,-3.0,Beacon interf DR=>99
CCc1cccc(NC(=O)CCS(=O)(=O)c2ccc(Br)cc2)c1,10.4,87.6*,38.5,10.6,2.3,86.2*,64.8*,-21.4,-13.8,8.9,4.5,
CC(=O)N1CCN(c2ccc(NCc3ccccc3)cc2)CC1,3.6,-8.6,-4.8,-4.2,-0.7,-4.8,x,x,x,x,x,
NC1=NC(=O)C(CC(=O)NCc2ccccc2)S1 (stereo unspecified),0.0,4.4,-4.8,-5.0,-0.6,3.1,-13.2,-9.0,x,x,x,
CCC1CCCCN1C(=O)c1ccc(OC2CCN(C(=O)CCOC)CC2)cc1 (stereo unspecified),-1.8,3.0,-0.3,-4.1,-0.1,-3.8,x,x,x,x,x,
O=c1[nH]n2c(=O)c3c([nH]c2c1N=Nc1cccc(Cl)c1)CCC3,14.4,94.0*,8.4,-30.7,45.9,77.7*,59.5*,-16.1,27.3*,5.2,-0.7,
C=C(C)C(=O)Nc1cccc(C2=NOC3(C2)C[C@@H](C(N)=O)N(C(=O)C(=C)C)C3)c1 (stereo partly specified),3.0,103.2*,63.3*,2.9,-0.6,70.4*,62.0*,-9.3,-10.6,59.6*,3.2,Beacon interf DR=>99
CN(C)/C=C/C=C1C(=O)CCCC1=O,2.0,55.0*,-6.3,-18.5,0.4,57.9*,48.8*,-6.2,-8.8,-0.1,0.6,
C=C(C)C(=O)Nc1cccc(C2=NOC3(C2)C[C@@H](C(N)=O)N(C(=O)C2(C)CC2)C3)c1 (stereo partly specified),13.3,105.8*,91.0*,-3.1,0.0,74.9*,59.6*,-15.6,-5.5,102.7*,3.7,Beacon interf DR=>99
C=C(C)C(=O)Nc1cccc(C2=NOC3(C2)C[C@@H](C(N)=O)N(C(=O)/C=C/CC)C3)c1 (stereo partly specified),7.3,109.2*,63.7*,-5.9,0.2,69.0*,56.5*,-13.4,-29.0,42.2*,1.0,Beacon interf DR=>99
C=C(C)C(=O)Nc1cccc(C2=NOC3(C2)C[C@H](C(N)=O)N(C(=O)COc2ccc(Cl)cc2)C3)c1 (stereo partly specified),5.0,98.2*,103.6*,2.7,1.2,72.1*,75.2*,2.0,-7.9,63.6*,-1.6,Beacon interf DR=>99
NS(=O)(=O)c1ccc(CCNC(=O)CCS(=O)(=O)c2ccc(Br)cc2)cc1,5.9,86.5*,74.7*,-3.8,0.0,95.6*,66.0*,-16.1,-25.3,3.9,2.6,
COc1ccccc1OCCOc1ccc(/C=C2/C(=N)N3OC(C)=CC3=NC2=O)cc1OC,23.3,88.2*,-4.9,16.5,4.7,96.5*,67.8*,-13.4,-1.3,19.1,-5.6,
CCOC(=O)c1ccc(NC(=O)CSc2nc(C)cc(=O)[nH]2)cc1,2.4,88.1*,6.5,2.7,16.6,70.7*,57.9*,-19.4,10.5*,19.0,2.7,
O=C(CCS(=O)(=O)c1ccc(Br)cc1)NCCc1ccccc1,5.8,83.7*,12.6,-1.2,1.5,88.0*,62.3*,-15.8,-25.1,10.6,3.2,
CCCCNc1ncnc2sc3c(c12)CCN(CCC)C3,-0.8,-4.3,-8.0,6.8,0.7,-6.8,x,x,x,x,x,
CC1(CC(=O)N/N=C/c2cc([N+](=O)[O-])c(O)cc2O)OCCO1,14.5,69.4*,-14.2,-4.3,69.3*,69.5*,64.2*,-3.5,6.1*,2.4,-3.0,
Brc1ccc(-c2nn3c(-c4ccco4)nnc3s2)o1,16.7,84.1*,17.7,-8.8,10.0,52.1*,22.2,-16.2,x,2.6,3.6,
Cc1ccc(NC(=S)N2CCC(N(C)CC3CCCO3)CC2)cc1C (stereo unspecified),5.5,1.5,3.8,-0.2,-1.3,2.5,x,x,x,x,x,
O=C(Cn1cc(CNC(=O)C2CCCCC2)nn1)Nc1cc(C(F)(F)F)ccc1Cl,0.0,-1.5,1.9,16.1,-0.9,24.9,x,x,x,x,x,
Cc1cccc(NC(=O)CN2C(=O)CCSc3ccc(S(=O)(=O)N4CCOCC4)cc32)c1C,34.8,18.8,1.1,-4.2,8.7,42.4,x,x,x,x,x,
COc1cc(OC)cc(-c2noc(-c3csc([C@@H]4O[C@H](CO)[C@H](O)[C@H](O)[C@H]4O)n3)n2)c1,1.1,7.3,4.0,9.3,-0.9,x,x,x,x,x,x,
COC(=O)c1[nH]c2c(c1C)C(=O)CC(c1ccccc1)C2 (stereo unspecified),2.9,-0.6,-0.4,5.4,-0.2,-5.2,x,x,x,x,x,
O=C(O)CN1C(=O)/C(=C2\SC(=S)N(C(Cc3ccccc3)C(=O)O)C2=O)c2ccccc21 (stereo unspecified),36.8,-1.0,2.2,-4.0,3.4,4.5,x,x,x,x,x,
Cc1ccc(S(=O)(=O)N2Cc3ccccc3CC2C(=O)Nc2ccc3c(c2)OCO3)cc1 (stereo unspecified),1.4,66.5*,8.3,-10.0,5.6,70.0*,56.6*,-12.3,0.7,8.8,5.7,
